Shown are actives, neighbours in structure and some others; about 4% of the full set was active somewhere.
bCat nuc transl – modulators of beta-catenin nuclear translocation, primary screen, imaging, HeLa cells, immunofluorescence, high-content; nuclear translocation activity, % at 5 µM; actives 0.3% (n = 190,000);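 active = nuclear translocation activity above 50% at 5 µM, with a well cell count of 50 or more; inconclusive = wells under 50 cells across six images, flagged as toxic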;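 also: per-cell ratio of nuclear to cytoplasmic median beta-catenin stain intensity; plate controls were DMSO negative control for no effect and GSK-3 inhibitor IX positive control for full effect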
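Assay system: human HeLa cells, native beta-catenin; doses: 5 µM primary, 0.02–20 µM confirmation; incubation: compound treatment 24 h, 37°C, 5% CO2; technique: fluorescence imaging of beta-catenin antibody stain plus DAPI; measure: % activation, nuclear-to-cytoplasmic median beta-catenin signal ratio per cell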
Pf gametocyte – late stage P. falciparum gametocyte viability inhibitors, primary screen, ATP luminescence, HTS | inhibition, % at 10.9 µM | P. falciparum stage V gametocytes, 24 h | AID 743093, 2013 | actives 0.065% (n = 150,000);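 active = inhibition above the mean plus 3 SD of compounds within the control limits, set per campaign, cut at about 38% in these data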;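 also: 0% = DMSO wells and 100% = medium only without gametocytes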
WT yeast gro inh – growth inhibition of WT strain, primary screen, mitochondrial fusion inhibitor project, WT and mutant strains, chemical genetic | mitochondrial fusion phenotypic screen | inhibition, % at 10 µM | actives 2.1% (n = 190,000); in the data active = inhibition above about 58%; tested in S. cerevisiae
MT stabilize HCS – microtubule stabilizers in HeLa cells, primary screen, imaging, high-content imaging; AID 2205, 2009; HeLa tubulin immunostaining HCS, 24 h; share of cells brighter than vehicle mean+2SD; actives 0.83% (n = 200,000); % tubulin-high responders, % at 10 µM;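 active = plate Z-score above 3 for both tubulin-high and condensed-nucleus cell shares, with cell loss under 80%, at 10 µM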;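 also: anti alpha tubulin signal scored within the nucleus-defined area of each cell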
KCC2 mod – KCC2 cotransporter modulators, thallium flux, primary screen, cell-based, HEK293 KCC2, FluoZin-2 fluorescence, MLSMR. B-score of Tl+ flux slope (higher = more flux/activation; lower = inhibition) at 10 µM. actives 2.2% (n = 190,000). KCC2 cells, thallium flux FluoZin-2 fluorescence;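 active = thallium flux slope and its plate-corrected score both differing from the plate sample mean at a set confidence after two filtering rounds, in either direction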;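 also: slope of fluorescence scaled to starting intensity during 10 to 20 s after thallium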
Target sequence (Q9H2X9 whole entry, looked up): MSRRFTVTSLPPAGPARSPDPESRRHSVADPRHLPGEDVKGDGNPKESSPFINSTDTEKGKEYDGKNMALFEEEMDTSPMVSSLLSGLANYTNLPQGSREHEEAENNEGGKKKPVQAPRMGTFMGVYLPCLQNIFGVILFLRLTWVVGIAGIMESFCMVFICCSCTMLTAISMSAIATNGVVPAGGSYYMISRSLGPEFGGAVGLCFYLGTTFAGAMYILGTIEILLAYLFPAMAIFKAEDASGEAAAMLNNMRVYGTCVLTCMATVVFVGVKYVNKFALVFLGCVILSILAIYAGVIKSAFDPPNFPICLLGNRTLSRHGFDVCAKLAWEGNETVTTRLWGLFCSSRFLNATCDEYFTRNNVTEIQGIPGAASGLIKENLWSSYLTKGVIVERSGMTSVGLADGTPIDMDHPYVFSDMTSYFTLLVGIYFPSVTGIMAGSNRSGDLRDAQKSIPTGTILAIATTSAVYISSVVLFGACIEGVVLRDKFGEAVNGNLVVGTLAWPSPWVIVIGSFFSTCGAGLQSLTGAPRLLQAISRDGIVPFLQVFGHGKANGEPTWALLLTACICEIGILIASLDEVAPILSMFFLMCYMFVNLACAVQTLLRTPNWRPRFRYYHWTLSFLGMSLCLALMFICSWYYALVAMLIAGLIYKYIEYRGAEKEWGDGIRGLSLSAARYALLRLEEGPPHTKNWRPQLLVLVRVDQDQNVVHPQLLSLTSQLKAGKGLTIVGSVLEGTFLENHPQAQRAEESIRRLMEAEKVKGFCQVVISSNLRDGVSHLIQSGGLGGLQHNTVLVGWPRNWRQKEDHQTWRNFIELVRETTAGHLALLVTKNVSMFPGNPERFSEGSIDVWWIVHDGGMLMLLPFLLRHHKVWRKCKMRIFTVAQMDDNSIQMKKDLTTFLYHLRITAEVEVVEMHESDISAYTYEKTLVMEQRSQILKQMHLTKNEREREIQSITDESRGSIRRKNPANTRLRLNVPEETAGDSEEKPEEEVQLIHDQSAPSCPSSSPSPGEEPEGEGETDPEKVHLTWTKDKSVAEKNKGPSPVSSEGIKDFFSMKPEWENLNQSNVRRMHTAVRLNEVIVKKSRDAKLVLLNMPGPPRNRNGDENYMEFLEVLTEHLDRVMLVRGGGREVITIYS
KCC2 sec1 – KCC2 modulators in sodium-free buffer, confirmation, cell-based, HEK293 KCC2, thallium flux, secondary assay; actives 15% (n = 3,700); shares compounds with KCC2 mod; AID 1713, 2009; normalised thallium flux (F/F0 slope) at 10 µM; FluoZin2 fluorescence; active compounds read high;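 active = thallium flux slope above the same plate's solvent-only control mean plus 3 SD; inconclusive = the two replicate wells disagree; inactive = no significant difference from solvent-only control wells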
KCC2 bumet counter – thallium flux persisting under bumetanide in KCC2 cells, confirmation, counter-screen for KCC2 modulator project, cell-based, HEK293 KCC2, FluoZin2, secondary assay 3; shares compounds with KCC2 mod; HEK293-KCC2 + bumetanide/ouabain; active compounds read high; normalized thallium flux at 10 µM; actives 49% (n = 3,700);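 active = thallium entry rate above the same plate's blocked-transporter control wells by more than 3 SD; inconclusive = the two repeat wells disagree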;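 also: raw slope of fluorescence over initial fluorescence between 10 and 20 s after thallium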
KCC2 sec2 – KCC2 modulators without ouabain present, confirmation, cell-based, HEK293 KCC2, thallium flux, FluoZin2, secondary assay 2; normalized thallium flux at 10 µM; actives 23% (n = 3,700); shares compounds with KCC2 mod; AID 1715, 2009; thallium flux FluoZin2 fluorescence; actives lie on both sides; F/F0 rise rate, 10–20 s post-thallium;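 active = thallium flux slope more than 3 SD above or below the plate's solvent-only control mean, mostly below; inconclusive = the two repeat wells disagreed; inactive = no significant shift from solvent-only controls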;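 also: raw slope with 0.1% DMSO as baseline and bumetanide as block control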
HEK293 Tl flux – thallium flux modulation in parental HEK cells, confirmation, counter-screen for KCC2 modulator project, cell-based, counterscreen 1; shares compounds with KCC2 mod; HEK293 parental cells, thallium flux FluoZin2, ouabain; baseline-ratio fluorescence slope, 10–20 s after thallium; thallium flux rate (normalised fluorescence) at 10 µM; actives 46% (n = 3,700); AID 1716, 2009;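 active = thallium flux rate significantly above the same plate's solvent-only control wells, beyond their mean plus 3 SD; inconclusive = the two replicate wells gave conflicting results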
KCC2 ouabain – KCC2 inhibitors and activators, ouabain retest, confirmation, HEK-KCC2 cells | actives 48% (n = 3,700) | HEK293-KCC2, thallium flux FluoZin2 fluorescence; bidirectional: low = inhibitor, high = activator | AID 1717, 2009 | shares compounds with KCC2 mod | raw Tl+ flux slope (below DMSO = inhibition, above = activation) at 10 µM;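 active = thallium flux slope beyond 3 SD from same-plate DMSO control mean in most replicates, usually higher, sometimes lower; inconclusive = repeat tests gave conflicting results; inactive = no significant difference from controls in most replicates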;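 also: slope of initial-normalized fluorescence between seconds 10 and 20 after thallium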
HEK293 Tl flux2 – native HEK Tl+ uptake effects, second counter-screen – HEK cells, counterscreen 2, counter-screen for KCC2 modulator project, confirmation; AID 1718, 2009; HEK293 parental, thallium flux FluoZin-2 fluorescence slope; shares compounds with KCC2 mod; thallium flux slope at 10 µM; actives 33% (n = 3,700);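 active = thallium flux slope above the same plate's solvent-control mean plus 3 SD in both duplicate wells; inconclusive = duplicate wells that disagreed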;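 also: run without ouabain in cells lacking the KCC2 cotransporter; slope of fluorescence scaled to its starting value between 10 and 20 s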
An asterisk follows results filed as active; ? = inconclusive; nt = not tested or not shown.

SMILES | bCat nuc transl | Pf gametocyte | WT yeast gro inh | MT stabilize HCS | KCC2 mod | KCC2 sec1 | KCC2 bumet counter | KCC2 sec2 | HEK293 Tl flux | KCC2 ouabain | HEK293 Tl flux2
CN(CC(=O)OCC(=O)NCc1ccccc1)S(=O)(=O)c1ccc(Cl)cc1 | -1 | -2 | 4 | 4 | -2.2 | nt | nt | nt | nt | nt | nt
C=CCn1c(SCC#N)nc2c(c1=O)C(C)(C)Cc1ccccc1-2 | -1 | 7 | 21 | 1 | -0.13 | 0.0061 | 0.005 | 0.031 | ? | 0.018 | 0.009
O=C(CCC1CCCN(C(=O)c2ccc3cc[nH]c3c2)C1)NCc1ccc(F)c(F)c1 (stereo not given) | 0 | -4 | -19 | nt | -0.31 | nt | nt | nt | nt | nt | nt
CC(C)c1ccc(-c2csc(NC(=O)c3cccs3)c2C(=O)O)cc1 | -1 | -15 | 5 | 3 | 20* | 0.0072 | 0.045* | 0.027* | 0.021* | ? | ?
Clc1ccc(-c2nnc3sc(Cc4cccs4)nn23)c(Cl)c1 | -5 | 13 | 58 | 3 | nt | 0.0086 | 0.0073 | 0.034 | 0.0068 | 0.018* | 0.011*
Cc1ccc(N2C(=O)CCC2=O)c(C)c1 | nt | -23 | nt | nt | nt | nt | nt | nt | nt | nt | nt
CCC(C)NC(=S)N1CCN(Cc2ccccc2)CC1 (stereo not given) | 1 | -12 | -9 | 3 | -1.4 | nt | nt | nt | nt | nt | nt
Cc1cccc(NC(=S)N/N=C/c2ccc3c(c2)OCO3)c1 | nt | nt | 60* | 5 | 10* | 0.011 | 0.015* | 0.034 | 0.028* | 0.027* | ?
Cc1sc2nc(C(C)C)nc(SCC(=O)N3CCN(C(=O)c4ccco4)CC3)c2c1C | 0 | nt | 20 | 4 | nt | 0.0066 | 0.017* | 0.029 | 0.012* | 0.019 | 0.012*
CCCc1nc2c(s1)CCc1onc(-c3ccc(Cl)cc3)c1-2 | nt | 11 | nt | nt | nt | nt | nt | nt | nt | nt | nt
Cc1ccc(C(=O)NC(=S)Nc2ccccc2N2CCCC2)cc1[N+](=O)[O-] | 0 | 2 | 35 | 4 | 5.5* | 0.0076 | 0.042* | 0.033 | 0.018* | 0.04* | 0.012*
c1cnc2c(SCc3ccc(-c4nnco4)cc3)cccc2c1 | 0 | 19 | 12 | 6 | -5.7* | 0.011 | 0.015* | 0.035 | 0.0041 | 0.021* | 0.012
COc1ccc(N2CCN(CCCn3c(=S)[nH]c4ncccc4c3=O)CC2)cc1 | nt | 6 | -1 | 2 | 8.9* | 0.0071 | 0.032* | 0.037 | 0.02* | 0.031* | 0.018*
COc1ccccc1NS(=O)(=O)c1ccc(O)c(NC(=S)NCC2CCCO2)c1 (stereo not given) | 0 | -13 | nt | nt | 0.32 | nt | nt | nt | nt | nt | nt
Clc1cc(Br)ccc1OCCOCCN1CCCC1 | nt | -4 | nt | nt | nt | nt | nt | nt | nt | nt | nt
CC(=O)Nc1nc2c(F)cccc2s1 | nt | nt | 22 | 7 | 1.7 | nt | nt | nt | nt | nt | nt
COc1cc(-c2ccc3oc(-c4cccc(C)c4)c(C#CC4(O)CCCCC4)c3c2)cc(OC)c1OC | nt | 8 | nt | nt | nt | nt | nt | nt | nt | nt | nt
Cc1ccc(S(=O)(=O)N(CC(=O)NCCSCc2ccco2)c2ccc(F)cc2)cc1 | -1 | nt | 24 | 3 | -4.3* | 0.0059 | 0.0051 | 0.028 | 0.006 | 0.016* | 0.0097
O=C1Nc2cc(Cl)ccc2C1(N1CCNCC1)C(F)(F)F (stereo not given) | -2 | 14 | 9 | 4 | 0.0082 | nt | nt | nt | nt | nt | nt
COc1cccc(/C=N/NC(=O)c2c(C)nc3ccc(Br)cn23)c1O | 0 | nt | -3 | 3 | -3.4* | 0.0069 | 0.0043 | 0.028 | 0.0056 | 0.016* | 0.0088
CCOC(=O)c1ccc(Oc2nc(NC)nc(OC)n2)cc1 | nt | -5 | 25 | 2 | -4.2* | 0.0089 | 0.0071 | 0.036 | 0.0045 | 0.02 | 0.011
COC(=O)C(Cc1ccccc1)NC(=S)NC(=O)c1ccccc1 (stereo not given) | -2 | 13 | 7 | 4 | 2.2 | nt | nt | nt | nt | nt | nt
CC(C)(CCl)C(=O)Nc1ccc(OC(F)(F)F)cc1 | -5 | 18 | 2 | 2 | 0.78 | nt | nt | nt | nt | nt | nt
O=C(NC(=S)Nc1cccc2cnccc12)c1ccccc1 | 0 | -12 | -3 | 4 | 1.5 | nt | nt | nt | nt | nt | nt
Cc1ccc(CN2CCC(c3cc(-c4cccs4)n[nH]3)CC2)cc1 | 1 | nt | 38 | 3 | -1.4 | nt | nt | nt | nt | nt | nt
SMILES | bCat nuc transl | Pf gametocyte | WT yeast gro inh | MT stabilize HCS | KCC2 mod | KCC2 sec1 | KCC2 bumet counter | KCC2 sec2 | HEK293 Tl flux | KCC2 ouabain | HEK293 Tl flux2
CC(C)CC(c1nnnn1Cc1cccs1)N1CCN(c2nc3ccccc3s2)CC1 (stereo not given) | -1 | nt | 0 | 2 | -5.1* | 0.006 | 0.005 | ? | 0.0076 | ? | 0.011
O=C(CSc1ccc(-c2ccc(F)cc2)nn1)N1CCCCC1 | -4 | nt | -3 | 6 | -5.3* | 0.0063 | 0.005 | 0.026 | 0.0075 | 0.014* | 0.01
CC1CCCCC1NC(=O)c1cncc(Br)c1 (stereo not given) | 0 | nt | 9 | 2 | 0.045 | nt | nt | nt | nt | nt | nt
Cc1ccc(C)c(NC(=S)NNC(=O)c2sccc2C)c1 | 0 | nt | -11 | 1 | 4.1* | 0.011 | 0.026* | 0.038 | ? | 0.031* | 0.011
O=C(COC(=O)c1cc(=O)[nH]c2ccc(Br)cc12)c1ccccc1 | -1 | 14 | 6 | 1 | -0.53 | nt | nt | nt | nt | nt | nt
COc1ccc(N2CCN(C(=O)C3CCC(Cn4c(=S)[nH]c5ccccc5c4=O)CC3)CC2)cc1 (stereo not given) | 0 | nt | 41 | 5 | 2.8* | 0.0065 | 0.014* | 0.038 | 0.014* | ? | 0.015*
Cc1cccc(OCc2n[nH]c(=S)n2Cc2ccccc2)c1 | 0 | 12 | 65* | 5 | 8.9* | 0.013* | 0.062* | 0.033 | 0.018* | 0.026 | 0.012*
O=C(Nc1cccc(C(F)(F)F)c1)N(Cc1ccc(Cl)cc1)CC(O)C(F)(F)F (stereo not given) | nt | 10 | 84* | 2 | -0.017 | nt | nt | nt | nt | nt | nt

Screening data: PubChem BioAssay, several laboratories
